Measurements taken from ChEMBL document CHEMBL1124171, “Ergolines as selective 5-HT1 agonists” (J Med Chem, 1988).

Assays:
[1] = biological target: Serotonin 1 (5-HT1) receptor (Rattus norvegicus, UniProt P28564+P30940+P19327+P28565); assay: Binding affinity towards 5-hydroxytryptamine 1 receptor using [3H]5-HT as a radioligand from rat frontal cortex homogenates; type: tissue-based
[2] = biological target: Serotonin 2 (5-HT2) receptor (Rattus norvegicus, UniProt P30994+P08909+P14842); assay: Binding affinity at 5-hydroxytryptamine 2 receptor from rat frontal cortex homogenates by [3H]-spiperone displacement.; type: tissue-based
Rattus norvegicus [3] = assay: Decreased accumulation of 5-hydroxytryptophan after decarboxylase inhibition in the hypothalamus of rat at a dose 0.03mg/Kg, sc; type: functional, organism-based
In short: (§1)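 Male Wistar rats (~150 g) got drug sc in dilute HCl. NSD 1015 (100 mg/kg, ip) was given 30 min after drug and 30 min before decapitation. Hypothalamic 5-HTP was measured by LC with electrochemical detection. Results are mean ± SE, five rats per treated group and six controls; significance at P < 0.01.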

Rattus norvegicus [4] = assay: Decreased accumulation of 5-hydroxytryptophan after decarboxylase inhibition in the hypothalamus of rat at a dose 0mg/Kg, sc; type: functional, organism-based; in short: as §1
Rattus norvegicus [5] = assay: Decreased accumulation of 5-hydroxytryptophan after decarboxylase inhibition in the hypothalamus of rat at a dose 0.01mg/Kg, sc; type: functional, organism-based; in short: as §1
Rattus norvegicus [6] = assay: Effect on 5-hydroxyindoleacetic acid in rat whole brain, after sc administration (0.01 mg/kg dose) (experiment 2); type: functional, organism-based
In short: (§2)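 Drug was given sc in dilute HCl to male Wistar rats (~150 g), with decapitation 1 h later. Whole brains were frozen on dry ice and held at −15 °C. […] Results are mean ± SE, five rats/group, P < 0.05 versus vehicle control.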

Rattus norvegicus [7] = assay: Effect on concentration of 5HIAA in rat brain hypothalamus after 0.3 mg/kg sc administration; type: functional, organism-based; parameters: dose 0.3 mg/kg
In short: (§3)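 Male Wistar rats (~150 g) were injected sc with drug in dilute HCl and decapitated 1 h later. Hypothalamus and striatum were dissected and frozen on dry ice. […] Results are mean ± SE, five rats/group, P < 0.05.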

Rattus norvegicus [8] = assay: Effect on concentration of 5HIAA in rat brain striatum after 0.3 mg/kg sc administration; type: functional, organism-based; parameters: dose 0.3 mg/kg; in short: as §3
Rattus norvegicus [9] = assay: Effect on concentrations of serotonin in rat brain hypothalamus after 0.3 mg/kg sc administration; type: functional, organism-based; parameters: dose 0.3 mg/kg; in short: as §3
Rattus norvegicus [10] = assay: Effect on serotonin in rat whole brain, after sc administration (0.01 mg/kg dose) (experiment 2); type: functional, organism-based; in short: as §2
Rattus norvegicus [11] = assay: Effect on serotonin in rat whole brain, after sc administration (1 mg/kg dose) (experiment 1); type: functional, organism-based
Rattus norvegicus [12] = assay: Effect on serum corticosterone in serum of rats after sc administration (0.3 mg/kg dose) (experiment 1); type: functional, organism-based
In short: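 Male Wistar rats (~150 g) housed at 24 °C with lights 7 a.m.–7 p.m. Compound in dilute HCl given sc 1 h before decapitation. Serum corticosterone measured spectrofluorometrically, μg/100 mL. Five rats per group, mean ± SE. Significance set at P < 0.05 versus the vehicle control.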

Rattus norvegicus [13] = assay: Effect on 5-hydroxyindoleacetic acid in rat whole brain, after sc administration (0.03 mg/kg dose) (experiment 2); type: functional, organism-based; in short: as §2
Rattus norvegicus [14] = assay: Effect on 5-hydroxyindoleacetic acid in rat whole brain, after sc administration (0.1 mg/kg dose) (experiment 1); type: functional, organism-based; in short: as §2
Rattus norvegicus [15] = assay: Effect on 3,4- dihydroxyphenylacetic acid concentration in rat striatum, after 0.03 mg/kg sc administration; type: functional; conditions: route subcutaneous
In short: (§4)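 Male Wistar rats (~150 g) were given drug or apomorphine HCl sc and decapitated 1 h later. Striatal DOPAC and HVA were quantified by LC with electrochemical detection. Results are mean ± SE, five rats/group, P < 0.05.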

Rattus norvegicus [16] = assay: Effect on 3,4-dihydroxyphenylacetic acid concentration in rat striatum, after 0.1 mg/kg sc administration; type: functional; conditions: route subcutaneous; in short: as §4
Rattus norvegicus [17] = assay: Effect on 3,4-dihydroxyphenylacetic acid concentration in rat striatum, after 0.3 mg/kg sc administration; type: functional; conditions: route subcutaneous; in short: as §4
Rattus norvegicus [18] = assay: Effect on homovanillic acid concentration in rat striatum, after 0.1 mg/kg sc administration; type: functional; conditions: route subcutaneous; in short: as §4
Rattus norvegicus [19] = assay: Effect of Metergoline on the elevation of serum corticosterone, after sc administration (0.03 mg/kg) No pretreatment; type: functional, organism-based
In short: (§5)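 Male Wistar rats (~150 g) received metergoline (3 mg/kg, ip) or no pretreatment. Drug was given sc in dilute HCl 1 h later, and rats were decapitated 1 h after that. Serum corticosterone was determined spectrofluorometrically. Results are mean ± SE, five rats/group, P < 0.05 versus the corresponding control.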

Rattus norvegicus [20] = assay: Effect of Metergoline on the elevation of serum corticosterone, after sc administration (0.1 mg/kg) No pretreatment; type: functional, organism-based; in short: as §5
Rattus norvegicus [21] = organism: Rattus norvegicus; assay: Effect of fluoxetine on the elevation of serum corticosterone at a dose 100 ug/mL, No pretreatment; type: functional, organism-based
In short: (§6)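 Rats got fluoxetine HCl (10 mg/kg, ip) or no pretreatment. 16 h later, drug (0.3 mg/kg, sc, dilute HCl) or p-chloroamphetamine HCl (2.5 mg/kg, ip) was given, with decapitation 1 h after. Serum corticosterone was measured spectrofluorometrically. Results are mean ± SE, five male Wistar rats/group, P < 0.05.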

Rattus norvegicus [22] = organism: Rattus norvegicus; assay: Effect of […] on the elevation of serum corticosterone at a dose 100 ug/mL No pretreatment; type: functional, organism-based
In short: as §6, with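 “p-chlorophenylalanine (300” for “fluoxetine HCl (10”, “24” for “16”, “and rats were killed” for “with decapitation”, “rats/group.” for “rats/group, P < 0.05.”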

[23] = Ratio of affinity towards 5-HT1 to 5-HT2 receptor
In short: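 Frontal cortex from male Wistar rats (140–160 g), homogenate pellet in 0.05 M Tris with 10 μM pargyline and 4 mM Ca²⁺, 250–350 μg protein/sample. 5-HT1: 2 nM [³H]-5-HT, nonspecific with 10 μM 5-HT. […] Eleven concentrations, 0.1–10 000 nM, in duplicate. IC50 from curve fitting of specific binding.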

With `C[C@@H]1C=C2c3cccc4c3[C@@H](CN4)C[C@H]2N(C)C1` as the compound, how does the IC50 [1] read?
The IC50 was 17 nM.

And the IC50 [2]?
The IC50 was 1665 nM.

And the Concentration (Rattus norvegicus [3])?
Its Concentration is 1.19 nM/g.

What about the Concentration (Rattus norvegicus [4]) of the same compound?
The Concentration was 1.92 nM/g.

What about the Concentration (Rattus norvegicus [5]) of the same compound?
Its Concentration is 1.64 nM/g.

And the Concentration (Rattus norvegicus [6])?
Its Concentration is 2.2 nM/g.

What about the Concentration (Rattus norvegicus [7]) of the same compound?
Its Concentration is 2.18 mg/kg.

And the Concentration (Rattus norvegicus [8])?
The Concentration was less than 2.38 mg/kg.

What about the Concentration (Rattus norvegicus [9]) of the same compound?
Its Concentration is 4.78 mg/kg.

And the Concentration (Rattus norvegicus [10])?
The Concentration was 2.67 nM/g.

And the Concentration (Rattus norvegicus [11])?
Its Concentration is 3.02 nM/g.

What about the Concentration (Rattus norvegicus [12]) of the same compound?
Its Concentration is 46.6 nM/g.

What about the Concentration (Rattus norvegicus [13]) of the same compound?
Its Concentration is 1.9 nM/g.

What about the Concentration (Rattus norvegicus [14]) of the same compound?
The Concentration was 1.45 nM/g.

What about the DOPAC concentration (Rattus norvegicus [15]) of the same compound?
The DOPAC concentration was 3.81 nM/g.

What about the DOPAC concentration (Rattus norvegicus [16]) of the same compound?
The DOPAC concentration was 4.44 nM/g.

What about the DOPAC concentration (Rattus norvegicus [17]) of the same compound?
The DOPAC concentration was 4.62 nM/g.

What about the Homovanillic acid concentration (Rattus norvegicus [18]) of the same compound?
The Homovanillic acid concentration was 3.65 nM/g.

And the Serum corticosterone (Rattus norvegicus [19])?
Its Serum corticosterone is 6.5 µg/mL.

And the Serum corticosterone (Rattus norvegicus [20])?
The Serum corticosterone was 33.8 µg/mL.

And the Serum corticosterone (Rattus norvegicus [21])?
Its Serum corticosterone is less than 68.2 µg/mL.

And the Serum corticosterone (Rattus norvegicus [22])?
Its Serum corticosterone is 47.3 µg/mL.

What about the Selectivity ratio [23] of the same compound?
The Selectivity ratio was 100.
